Measured values from ChEMBL document CHEMBL1128256, “Synthesis, biological evaluation, and structure analysis of a series of new 1,5-anhydrohexitol nucleosides” (J Med Chem, 1995).
≈ marks a conversion by molar mass, not a printed value.

How the values were obtained:
HEL [1] = test: Tested for the inhibitory concentration required to reduce thymidine kinase deficient Varicella-Zoster virus (TK-VZV) strain YS/R plaque formation by 50%; assay type: functional, cell-based; settings: Homo sapiens
Method in brief: (§1)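 Virus plaque formation assay in human embryonic lung (HEL) cells seeded in 96-well trays. Targets were TK+ VZV (Oka, YS), TK- VZV (07/1, YS/R) and CMV (AD169, Davis). Value is the concentration that reduces plaque number by 50%. Cytotoxicity in HEL cells was taken as the concentration that reduces cell growth by 50%.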

E6SM [2] = test: Tested for the minimum inhibitory concentration required to reduce thymidine kinase deficient herpes simplex virus type 1 (TK- HSV-1) strain B2006 induced cytopathogenicity by 50%; assay type: functional; settings: Homo sapiens
Method in brief: (§2)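 Inhibition of virus-induced cytopathogenicity in human embryonic skin-muscle (E6SM) fibroblasts seeded in 96-well trays. Viruses were HSV-1 (KOS, F, McIntyre), TK- HSV-1 B2006, TK-/TK+ HSV-1 clinical isolate VMW-1837 and HSV-2 (G, 196, Lyons). […] MCC is the lowest concentration giving microscopically detectable alteration of normal cell morphology; highest concentration tested was 400 µg/mL.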

HEL [3] = test: Tested for the cytotoxic concentration, required to reduce cell growth by 50% in human embryonic lung (HEL) cells; assay type: functional; method in brief: as §1
HEL [4] = test: Tested for the inhibitory concentration required to reduce cytomegalovirus (CMV) strain AD-169 plaque formation by 50%; assay type: functional, cell-based; settings: Homo sapiens; method in brief: as §1
HEL [5] = test: Tested for the inhibitory concentration required to reduce TK+varicella-zoster virus (TK+ VZV) strain OKA plaque formation by 50%; assay type: functional, cell-based; settings: Homo sapiens; method in brief: as §1
E6SM [6] = test: Tested for the minimum inhibitory concentration required to reduce herpes simplex virus type 1 (TK/ TK+HSV-1) strain VMW-1837 induced cytopathogenicity by 50%; assay type: functional; settings: Homo sapiens; method in brief: as §2
HEL [7] = test: Tested for the inhibitory concentration required to reduce cytomegalovirus (CMV) strain Davis plaque formation by 50%; assay type: functional, cell-based; settings: Homo sapiens; method in brief: as §1
E6SM [8] = test: Tested for the minimum inhibitory concentration required to reduce herpes simplex virus type 2 (HSV-2) strain 196 induced cytopathogenicity by 50%; assay type: functional; settings: Homo sapiens; method in brief: as §2
HEL [9] = test: Tested for the inhibitory concentration required to reduce TK+ Varicella-Zoster virus (TK+VZV) strain YS plaque formation by 50%; assay type: functional, cell-based; settings: Homo sapiens; method in brief: as §1
E6SM [10] = test: Tested for the minimum inhibitory concentration required to reduce herpes simplex virus type 2 (HSV-2) strain G induced cytopathogenicity by 50%; assay type: functional; settings: Homo sapiens; method in brief: as §2
E6SM [11] = test: Tested for the minimum inhibitory concentration required to reduce herpes simplex virus type 1 (HSV-1) strain McIntyre induced cytopathogenicity by 50%; assay type: functional; settings: Homo sapiens; method in brief: as §2
E6SM [12] = test: Tested for the minimum inhibitory concentration required to reduce herpes simplex virus type 1 (HSV-1) strain F induced cytopathogenicity by 50%.; assay type: functional; settings: Homo sapiens; method in brief: as §2
E6SM [13] = test: Tested for the minimum cytotoxic concentration required to cause a microscopically detectable alteration of normal cell morphology in human embryonic skin muscle (E6SM) fibroblast cell cultures; assay type: functional
Method in brief: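 Cytotoxicity in human embryonic skin-muscle (E6SM) fibroblasts seeded in 96-well trays, scored microscopically as altered normal cell morphology. Tested up to 400 µg/mL.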

HEL [14] = test: Tested for the inhibitory concentration required to reduce thymidine kinase deficient Varicella-Zoster virus (TK-VZV) strain 07/1 plaque formation by 50%; assay type: functional, cell-based; settings: Homo sapiens; method in brief: as §1
E6SM [15] = test: Tested for the minimum inhibitory concentration required to reduce herpes simplex virus type 1 (HSV-1) strain KOS induced cytopathogenicity by 50%; assay type: functional; settings: Homo sapiens; method in brief: as §2
E6SM [16] = test: Tested for the minimum inhibitory concentration required to reduce herpes simplex virus type 2 (HSV-2) strain Lyons induced cytopathogenicity by 50%; assay type: functional; settings: Homo sapiens; method in brief: as §2
HEL [17] = test: Tested for the inhibitory concentration required to reduce cytomegalovirus (CMV) strain AD-169 plaque formation by 50%.; assay type: functional, cell-based; settings: Homo sapiens; method in brief: as §1
HEL [18] = test: Tested for the cytotoxic concentration, required to reduce cell growth by 50% in human embryonic lung (HEL) cells.; assay type: functional; method in brief: as §1
Mus musculus = organism: Mus musculus; test: Inhibition constant assumed to reflect the affinity for the transport site in mouse erythrocytes; assay type: functional
Method in brief: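 Thymidine influx competition in erythrocytes from male B6D2F1 mice, 10% hematocrit in buffered saline, room temperature. [methyl-3H]thymidine at 0.1, 0.2, 0.5 and 1 mM, alone or with inhibitor at 0.053–1.05 mM. Influx stopped after 3 s with NBMPR. Pellets extracted in 5% perchloric acid and counted by scintillation. Zero-time trapping subtracted. Duplicate samples. Ki from Dixon plot.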

HEL [19] = test: Tested for the inhibitory concentration required to reduce TK+ Varicella-Zoster virus (TK+ VZV) strain YS plaque formation by 50%; assay type: functional, cell-based; settings: Homo sapiens
HEL [20] = test: Tested for the inhibitory concentration required to reduce cytomegalovirus (CMV) strain Davis plaque formation by 50%.; assay type: functional, cell-based; settings: Homo sapiens; method in brief: as §1
HEL [21] = test: Tested for the inhibitory concentration required to reduce TK+ Varicella-Zoster virus (TK+ VZV) strain OKA plaque formation by 50%.; assay type: functional, cell-based; settings: Homo sapiens
HEL [22] = test: Tested for the inhibitory concentration required to reduce thymidine kinase deficient Varicella-Zoster virus (TK- VZV) strain 07/1 plaque formation by 50%.; assay type: functional, cell-based; settings: Homo sapiens
HEL [23] = test: Tested for the inhibitory concentration required to reduce thymidine kinase deficient Varicella-Zoster virus (TK- VZV) strain YS/R plaque formation by 50%.; assay type: functional, cell-based; settings: Homo sapiens
E6SM [24] = test: Tested for the minimum inhibitory concentration required to reduce herpes simplex virus type 2 (HSV-2) strain G induced cytopathogenicity by 50%.; assay type: functional; settings: Homo sapiens; method in brief: as §2
E6SM [25] = test: Tested for the minimum inhibitory concentration required to reduce herpes simplex virus type 1 (HSV-1) strain KOS induced cytopathogenicity by 50%.; assay type: functional; settings: Homo sapiens; method in brief: as §2
E6SM [26] = test: Tested for the minimum cytotoxic concentration required to cause a microscopically detectable alteration of normal cell morphology in human embryonic skin muscle (E6SM) fibroblast cell cultures.; assay type: functional; method in brief: as §2
E6SM [27] = test: Tested for the minimum inhibitory concentration required to reduce thymidine kinase deficient herpes simplex virus type 1 (TK- / TK+ HSV-1) strain VMW-1837 induced cytopathogenicity by 50%.; assay type: functional; settings: Homo sapiens; method in brief: as §2
E6SM [28] = test: Tested for the minimum inhibitory concentration required to reduce thymidine kinase deficient herpes simplex virus type 1 (TK- HSV-1) strain B2006 induced cytopathogenicity by 50%.; assay type: functional; settings: Homo sapiens; method in brief: as §2
E6SM [29] = test: Tested for the minimum inhibitory concentration required to reduce herpes simplex virus type 2 (HSV-2) strain Lyons induced cytopathogenicity by 50%.; assay type: functional; settings: Homo sapiens; method in brief: as §2
E6SM [30] = test: Tested for the minimum inhibitory concentration required to reduce vaccinia virus(VV) induced cytopathogenicity by 50%.; assay type: functional; settings: Homo sapiens
E6SM [31] = test: (§3) Tested for the minimum inhibitory concentration required to reduce herpes simplex virus type 2 (HSV-2) strain 196 induced cytopathogenicity by 50%.; assay type: functional; settings: Homo sapiens; method in brief: as §2
E6SM [32] = test: Tested for the minimum inhibitory concentration required to reduce herpes simplex virus type 1 (HSV-1) strain McIntyre induced cytopathogenicity by 50%.; assay type: functional; settings: Homo sapiens; method in brief: as §2
E6SM [33] = test: as §3; assay type: functional; settings: Homo sapiens; remark: listed apart in the source
E6SM [34] = test: Tested for the minimum inhibitory concentration required to reduce vesicular stomatitis virus(VSV) induced cytopathogenicity by 50%; assay type: functional; settings: Homo sapiens
E6SM [35] = test: Tested for the minimum inhibitory concentration required to reduce herpes simplex virus type 1 (TK- / TK+ HSV-1) strain VMW-1837 induced cytopathogenicity by 50%.; assay type: functional; settings: Homo sapiens; method in brief: as §2

Compound | MIC (E6SM [12]) | IC50 (HEL [17]) | CC50 (HEL [18]) | IC50 (HEL [19]) | IC50 (HEL [20]) | IC50 (HEL [21]) | IC50 (HEL [22]) | IC50 (HEL [23]) | MIC (E6SM [24]) | MIC (E6SM [25]) | MCC (E6SM [26]) | MIC (E6SM [28]) | MIC (E6SM [29]) | MIC (E6SM [30]) | MIC (E6SM [32]) | MIC (E6SM [35]) | further results
OCC1OCC(n2cnc3c(O)ncnc32)CC1O (configuration not stated) | 300 µg/mL (≈ 1130 µM) | – | – | – | – | – | – | – | – | – | – | – | – | – | – | – | IC50 (HEL [1]): > 40 µg/mL; MIC (E6SM [2]): > 400 µg/mL; CC50 (HEL [3]): > 50 µg/mL; IC50 (HEL [4]): > 40 µg/mL; IC50 (HEL [5]): > 40 µg/mL; MIC (E6SM [6]): 300 µg/mL (≈ 1130 µM); IC50 (HEL [7]): > 40 µg/mL; MIC (E6SM [8]): 300 µg/mL (≈ 1130 µM); IC50 (HEL [9]): 25 µg/mL (≈ 93.9 µM); MIC (E6SM [10]): > 400 µg/mL; MIC (E6SM [11]): > 400 µg/mL; MCC (E6SM [13]): > 400 µg/mL; IC50 (HEL [14]): > 40 µg/mL; MIC (E6SM [15]): > 400 µg/mL; MIC (E6SM [16]): 300 µg/mL (≈ 1130 µM)
Nc1nc2c(ncn2COCCO)c(=O)[nH]1 [ACYCLOVIR] | – | 20 µg/mL (≈ 88.8 µM) | > 200 µg/mL | – | – | – | – | – | – | – | – | – | – | – | – | – | –
O=c1ccn([C@H]2C[C@H](O)[C@@H](CO)O2)c(=O)[nH]1 [DEOXYURIDINE] | – | – | – | – | – | – | – | – | – | – | – | – | – | – | – | – | Ki (Mus musculus): 110 µM
Nc1nc2c(ncn2COC(CO)CO)c(=O)[nH]1 [GANCICLOVIR] | – | 2.9 µg/mL (≈ 11.4 µM) | > 200 µg/mL | 0.072 µg/mL (≈ 0.282 µM) | 6.2 µg/mL (≈ 24.3 µM) | 0.02 µg/mL (≈ 0.0784 µM) | 0.1 µg/mL (≈ 0.392 µM) | 0.9 µg/mL (≈ 3.53 µM) | – | – | – | – | – | – | – | – | –
O=c1[nH]c(=O)n(C2COC(CO)C(O)C2)cc1I (configuration not stated) | 0.01 µg/mL (≈ 0.0272 µM) | > 40 µg/mL | > 50 µg/mL | > 100 µg/mL | > 40 µg/mL | > 100 µg/mL | > 100 µg/mL | > 100 µg/mL | 0.4 µg/mL (≈ 1.09 µM) | 0.02 µg/mL (≈ 0.0543 µM) | > 400 µg/mL | > 400 µg/mL | 0.4 µg/mL (≈ 1.09 µM) | 200 µg/mL (≈ 543 µM) | 0.04 µg/mL (≈ 0.109 µM) | – | MIC (E6SM [27]): 4 µg/mL (≈ 10.9 µM); MIC (E6SM [31]): 0.7 µg/mL (≈ 1.9 µM)
O=c1[nH]c(=O)n([C@H]2C[C@H](O)[C@@H](CO)O2)cc1/C=C/Br [BRIVUDINE] | 0.004 µg/mL (≈ 0.012 µM) | > 100 µg/mL | > 50 µg/mL | 0.0015 µg/mL (≈ 0.0045 µM) | > 100 µg/mL | 0.0007 µg/mL (≈ 0.0021 µM) | 8 µg/mL (≈ 24 µM) | 30 µg/mL (≈ 90.1 µM) | > 200 µg/mL | 0.004 µg/mL (≈ 0.012 µM) | > 400 µg/mL | 40 µg/mL (≈ 120 µM) | 70 µg/mL (≈ 210 µM) | 2 µg/mL (≈ 6 µM) | 0.2 µg/mL (≈ 0.6 µM) | 70 µg/mL (≈ 210 µM) | MIC (E6SM [33]): 300 µg/mL (≈ 901 µM); MIC (E6SM [34]): > 200 µg/mL; Ki (Mus musculus): 23 µM
CCc1cn(C2COC(CO)C(O)C2)c(=O)[nH]c1=O (configuration not stated) | – | > 50 µg/mL | > 50 µg/mL | > 50 µg/mL | > 50 µg/mL | > 50 µg/mL | > 50 µg/mL | > 50 µg/mL | 0.4 µg/mL (≈ 1.48 µM) | 0.02 µg/mL (≈ 0.074 µM) | > 400 µg/mL | > 400 µg/mL | – | 200 µg/mL (≈ 740 µM) | – | 0.4 µg/mL (≈ 1.48 µM) | –
Nc1nc(=O)n(C2COC(CO)C(O)C2)cc1I (configuration not stated) | 0.7 µg/mL (≈ 1.91 µM) | > 40 µg/mL | > 50 µg/mL | > 40 µg/mL | > 40 µg/mL | > 40 µg/mL | – | 7.6 µg/mL (≈ 20.7 µM) | 7 µg/mL (≈ 19.1 µM) | 2 µg/mL (≈ 5.45 µM) | > 400 µg/mL | 300 µg/mL (≈ 817 µM) | 20 µg/mL (≈ 54.5 µM) | 150 µg/mL (≈ 409 µM) | 2 µg/mL (≈ 5.45 µM) | 70 µg/mL (≈ 191 µM) | MIC (E6SM [34]): > 400 µg/mL; MIC (E6SM [31]): 20 µg/mL (≈ 54.5 µM)
